In ChEMBL document CHEMBL4196221, “Improved Total Synthesis and Biological Evaluation of Coibamide A Analogues” (J Med Chem, 2018):
Active and inactive are the calls of the source. The rule behind the calls is not given here. Bridge positions count the residues as written; N and C are the ends. Square brackets hold non-standard residues; d marks the D form. Peptide text beside a SMILES is read from it. * marks the point of attachment. NMe2Val = CC(C)[C@@H](C(=O)*)N(C)C; NMeI = CC[C@H](C)[C@H](NC)C(=O)O; NMeT = CN[C@H](C(=O)O)[C@@H](C)O; NMeL = CN[C@@H](CC(C)C)C(=O)O; dHiv = CC(C)[C@@H](O)C(=O)O; NMeA = CN[C@@H](C)C(=O)O; dNMeA = CN[C@H](C)C(=O)O

Legend:
[1] = test system: MDA-MB-231; test: Growth inhibition of human MDA-MB-231 cells incubated for 72 hrs by MTT assay; assay type: functional; details: MDA-MB-231, 72 h
Method in brief: (§1)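 Cells seeded in 96-well plates; after 12 h, fresh medium with a concentration gradient of compound or DMSO vehicle added, then 72 h incubation. MTT added (final 0.5 mg/mL) for 4 h, medium removed, formazan dissolved in DMSO, shaken 2 min, 30 min at 37 °C, absorbance read at 490 nm. Inhibition % = [1 − OD(compound)/OD(control)] × 100; GI50 = 50% reduction versus control; three independent experiments.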

[2] = test system: PANC-1; test: Growth inhibition of human PANC1 cells incubated for 72 hrs by MTT assay; assay type: functional; details: PANC-1, 72 h; method in brief: as §1
[3] = test system: A549; test: Growth inhibition of human A549 cells incubated for 72 hrs by MTT assay; assay type: functional; details: A549, 72 h; method in brief: as §1
[4] = test system: Mus musculus; test: Toxicity in Balb/c nude mouse xenografted with human MDA-MB-231 cells assessed as induction of body weight loss at 0.3 mg/kg, sc dosed every 2 days for total of 11 compound injections; assay type: organism-based; details: in vivo, 48 h
Method in brief: (§2)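 Balb/c nude mice given 1 ×10^7 MDA-MB-231 cells subcutaneously in right flank; at tumor size ∼100 mm3 (L × W × 1/2W), peritumoral subcutaneous injection every 2 days, vehicle equal volume 20% DMSO/80% sterile saline. Tumor size and body weight measured before each injection; after 11 injections mice sacrificed and tumors weighed. n = 7 treated, 4 vehicle; one-way ANOVA.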

[5] = test system: MDA-MB-231; test: Antitumor activity against human MDA-MB-231 cells xenografted in Balb/c nude mouse assessed as reduction in tumor mass at 0.3 mg/kg, sc dosed every 2 days for total of 11 compound injections; assay type: functional; method in brief: as §2
[6] = test system: Mus musculus; test: Toxicity in Balb/c nude mouse xenografted with human MDA-MB-231 cells assessed as induction of side effect at 0.3 mg/kg, sc dosed every 2 days for total of 11 compound injections; assay type: organism-based; details: in vivo, 48 h; method in brief: as §2
[7] = test system: MDA-MB-231; test: Antitumor activity against human MDA-MB-231 cells xenografted in Balb/c nude mouse assessed as reduction in tumor size at 0.3 mg/kg, sc dosed every 2 days for total of 11 compound injections measured on day 9 onwards; assay type: functional, organism-based; method in brief: as §2

SMILES | GI50 [1] [µM] | GI50 [2] [µM] | GI50 [3] [µM] | Activity [4] | fold change (FC) [5] | Activity [6] | Activity [7]
CC[C@H](C)[C@H]1C(=O)N[C@@H](C)C(=O)N(C)[C@@H](CC(C)C)C(=O)N[C@@H](Cc2ccc(OC)cc2)C(=O)N(C)[C@H](C)C(=O)O[C@H](C)[C@H](N(C)C(=O)[C@H](CC(C)C)N(C)C(=O)[C@H](C)N(C)C(=O)[C@H](OC(=O)[C@H](C(C)C)N(C)C(=O)CCN)C(C)C)C(=O)N(C)[C@@H](C)C(=O)N1C | > 16 | – | – | – | – | – | –
CC[C@H](C)[C@H]1C(=O)N[C@@H](C)C(=O)N(C)[C@@H](CC(C)C)C(=O)N[C@@H](Cc2ccc(OC)cc2)C(=O)N(C)[C@H](C)C(=O)O[C@H](C)[C@H](N(C)C(=O)[C@H](CC(C)C)NC)C(=O)N(C)[C@@H](C)C(=O)N1C | > 16 | – | – | – | – | – | –
CC[C@H](C)[C@H]1C(=O)N[C@@H](C)C(=O)N(C)[C@@H](CC(C)C)C(=O)N[C@@H](Cc2ccc(OC)cc2)C(=O)N(C)[C@H](C)C(=O)O[C@H](C)[C@H](N(C)C(=O)[C@H](CC(C)C)N(C)C(=O)[C@H](COC)N(C)C(=O)[C@H](NC(=O)[C@H](C(C)C)N(C)C)C(C)C)C(=O)N(C)[C@@H](COC)C(=O)N1C | 0.45 | 0.601 | 0.473 | – | – | – | –
CC[C@H](C)[C@H]1C(=O)N[C@@H](C)C(=O)N(C)[C@@H](CC(C)C)C(=O)N[C@@H](Cc2ccc(OC)cc2)C(=O)N(C)[C@H](C)C(=O)O[C@H](C)[C@H](N(C)C(=O)[C@H](CC(C)C)N(C)C(=O)[C@H](COC(C)(C)C)N(C)C(=O)[C@H](OC(=O)[C@H](C(C)C)N(C)C)C(C)C)C(=O)N(C)[C@@H](C)C(=O)N1C | 0.0053 | 0.0329 | 0.0124 | – | – | – | –
CC[C@H](C)[C@H]1C(=O)N[C@@H](C)C(=O)N(C)[C@@H](CC(C)C)C(=O)N[C@@H](Cc2ccc(OC)cc2)C(=O)N(C)[C@H](C)C(=O)O[C@H](C)[C@H](N(C)C(=O)[C@H](CC(C)C)N(C)C(=O)[C@H](C)N(C)C(=O)[C@H](OC(=O)[C@H](C(C)C)N(C)C(=O)CCNC(=O)OC(C)(C)C)C(C)C)C(=O)N(C)[C@@H](C)C(=O)N1C | 0.239 | 0.415 | 0.443 | – | – | – | –
CC[C@H](C)[C@H]1C(=O)N[C@@H](C)C(=O)N(C)[C@@H](CC(C)C)C(=O)N[C@@H](Cc2ccc(OC)cc2)C(=O)N(C)[C@@H](C)C(=O)O[C@H](C)[C@H](N(C)C(=O)[C@H](CC(C)C)N(C)C(=O)[C@H](COC)N(C)C(=O)[C@H](OC(=O)[C@H](C(C)C)N(C)C)C(C)C)C(=O)N(C)[C@@H](COC)C(=O)N1C | 7.52 | 12.4 | 20.1 | – | – | – | –
CC[C@H](C)[C@H]1C(=O)N[C@@H](C)C(=O)N(C)[C@@H](CC(C)C)C(=O)N[C@@H](Cc2ccc(OC)cc2)C(=O)N(C)[C@H](C)C(=O)O[C@H](C)[C@H](N(C)C(=O)[C@H](CC(C)C)N(C)C(=O)[C@H](C)N(C)C(=O)[C@@H](C(C)C)N(C)C(=O)[C@H](C(C)C)N(C)C)C(=O)N(C)[C@@H](C)C(=O)N1C | 0.415 | 0.723 | 0.511 | – | – | – | –
CC[C@H](C)[C@H]1C(=O)N[C@@H](C)C(=O)N(C)[C@@H](CC(C)C)C(=O)N[C@@H](Cc2ccc(OC)cc2)C(=O)N(C)[C@@H](C)C(=O)O[C@H](C)[C@H](N(C)C(=O)[C@H](CC(C)C)N(C)C(=O)[C@H](COC)N(C)C(=O)[C@@H](OC(=O)[C@H](C(C)C)N(C)C)C(C)C)C(=O)N(C)[C@@H](COC)C(=O)N1C | > 16 | – | 22.8 | – | – | – | –
CC[C@H](C)[C@H]1C(=O)N[C@@H](C)C(=O)N(C)[C@@H](CC(C)C)C(=O)N[C@@H](Cc2ccc(OC)cc2)C(=O)N(C)[C@H](C)C(=O)O[C@H](C)[C@H](N(C)C(=O)[C@H](CC(C)C)N(C)C(=O)[C@H](COC)N(C)C(=O)[C@H](OC(=O)[C@H](C(C)C)N(C)C)C(C)C)C(=O)N(C)[C@@H](COC)C(=O)N1C | 0.005 | 0.0031 | 0.0054 | – | – | – | –
CC[C@H](C)[C@H]1C(=O)N[C@@H](C)C(=O)N(C)[C@@H](CC(C)C)C(=O)N[C@@H](Cc2ccc(OC)cc2)C(=O)N(C)[C@H](C)C(=O)O[C@H](C)[C@H](N(C)C(=O)[C@H](CC(C)C)N(C)C(=O)[C@H](C)N(C)C(=O)[C@H](OC(=O)[C@H](C(C)C)N(C)C)C(C)C)C(=O)N(C)[C@@H](C)C(=O)N1C (NMe2Val-[dHiv][NMeA][NMeL][NMeT][NMeA][NMeI]A[NMeL]Y(Me)[dNMeA]; ester 4-C) | 0.0051 | 0.007 | 0.0073 | Non-Toxic | 2 | Non-Toxic | Active
CC[C@H](C)[C@H]1C(=O)N[C@@H](C)C(=O)N(C)[C@@H](CC(C)C)C(=O)N[C@@H](Cc2ccc(OC)cc2)C(=O)N(C)[C@H](C)C(=O)O[C@H](C)[C@H](N(C)C(=O)[C@H](CC(C)C)N(C)C(=O)[C@H](CO)N(C)C(=O)[C@H](OC(=O)[C@H](C(C)C)N(C)C)C(C)C)C(=O)N(C)[C@@H](CO)C(=O)N1C | 2.06 | 2.18 | – | – | – | – | –
CC[C@H](C)[C@H]1C(=O)N[C@@H](C)C(=O)N(C)[C@@H](CC(C)C)C(=O)N[C@@H](Cc2ccc(OC)cc2)C(=O)N(C)[C@H](C)C(=O)O[C@H](C)[C@H](N(C)C(=O)[C@H](CC(C)C)N(C)C(=O)[C@H](CO)N(C)C(=O)[C@H](OC(=O)[C@H](C(C)C)N(C)C)C(C)C)C(=O)N(C)[C@@H](COC(C)(C)C)C(=O)N1C | 0.0208 | 0.0463 | 0.194 | – | – | – | –
CC[C@H](C)[C@H]1C(=O)N[C@@H](C)C(=O)N(C)[C@@H](CC(C)C)C(=O)N[C@@H](Cc2ccc(OC)cc2)C(=O)N(C)[C@H](C)C(=O)O[C@H](C)[C@@H](N(C)C(=O)[C@H](CC(C)C)N(C)C(=O)[C@H](COC)N(C)C(=O)[C@@H](OC(=O)[C@H](C(C)C)N(C)C)C(C)C)C(=O)N(C)[C@@H](COC)C(=O)N1C | 10.8 | – | – | – | – | – | –
CC[C@H](C)[C@H]1C(=O)N[C@@H](C)C(=O)N(C)[C@@H](CC(C)C)C(=O)N[C@@H](Cc2ccc(OC)cc2)C(=O)N(C)[C@H](C)C(=O)O[C@H](C)[C@H](N(C)C(=O)[C@H](CC(C)C)N(C)C(=O)[C@H](CCCCNC(=O)OC(C)(C)C)N(C)C(=O)[C@H](OC(=O)[C@H](C(C)C)N(C)C)C(C)C)C(=O)N(C)[C@@H](C)C(=O)N1C | 0.0616 | 0.124 | 0.0817 | – | – | – | –
CC[C@H](C)[C@H]1C(=O)N[C@@H](C)C(=O)N(C)[C@@H](CC(C)C)C(=O)N[C@@H](Cc2ccc(OC)cc2)C(=O)N(C)[C@H](C)C(=O)O[C@H](C)[C@H](N(C)C(=O)[C@H](CC(C)C)N(C)C(=O)[C@@H](COC)N(C)C(=O)[C@@H](OC(=O)[C@H](C(C)C)N(C)C)C(C)C)C(=O)N(C)[C@@H](COC)C(=O)N1C | 2.66 | 1.91 | 2 | – | – | – | –
CC[C@H](C)[C@H]1C(=O)N[C@@H](C)C(=O)N(C)[C@@H](CC(C)C)C(=O)N[C@@H](Cc2ccc(O)cc2)C(=O)N(C)[C@H](C)C(=O)O[C@H](C)[C@H](N(C)C(=O)[C@H](CC(C)C)N(C)C(=O)[C@H](COC)N(C)C(=O)[C@H](OC(=O)[C@H](C(C)C)N(C)C)C(C)C)C(=O)N(C)[C@@H](COC)C(=O)N1C | 0.183 | 0.277 | 0.222 | – | – | – | –
CC[C@H](C)[C@H]1C(=O)N[C@@H](C)C(=O)N(C)[C@@H](CC(C)C)C(=O)N[C@@H](Cc2ccc(OC)cc2)C(=O)N(C)[C@H](C)C(=O)O[C@H](C)[C@H](N(C)C(=O)[C@H](CC(C)C)N(C)C(=O)[C@H](C)N(C)C(=O)[C@H](OC(=O)[C@@H](NC)C(C)C)C(C)C)C(=O)N(C)[C@@H](C)C(=O)N1C | 0.236 | 0.204 | 0.36 | – | – | – | –
CC[C@H](C)[C@H]1C(=O)N[C@@H](C)C(=O)N(C)[C@@H](CC(C)C)C(=O)N[C@@H](Cc2ccc(OC)cc2)C(=O)N(C)[C@H](C)C(=O)O[C@H](C)[C@H](N(C)C(=O)[C@H](CC(C)C)N(C)C(=O)[C@H](COC)N(C)C(=O)[C@@H](OC(=O)[C@H](C(C)C)N(C)C)C(C)C)C(=O)N(C)[C@@H](COC)C(=O)N1C | 0.545 | – | 0.019 | – | – | – | –
CCCCCCCCCC(=O)N(C)[C@@H](CC(C)C)C(=O)N(C)[C@@H]1C(=O)N(C)[C@@H](C)C(=O)N(C)[C@@H]([C@@H](C)CC)C(=O)N[C@@H](C)C(=O)N(C)[C@@H](CC(C)C)C(=O)N[C@@H](Cc2ccc(OC)cc2)C(=O)N(C)[C@H](C)C(=O)O[C@@H]1C | 0.47 | 0.828 | 0.733 | – | – | – | –
